Rows were chosen to be rich in hits. Some 2.3% of all compounds tested hit in one or more screens of this group.
FN deposit inh: inhibitors of fibronectin matrix deposition, primary screen, AH1F cells, Alexa488-fibronectin fluorescence, plate reader; AH1F fibroblasts, overnight; inhibition, % at 12.6 µM; 0.086% of 350,000 active; AID 743247, 2014;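 active means mean inhibition across replicates of 30% or more, regardless of how many single replicates reach that level; inconclusive means mean under 30% yet at least half of replicates reach 30%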;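 further: positive control wells lacked labelled fibronectin entirely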
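Schedule: 1 h cell adhesion before compound, then overnight fibronectin incubation; test system: AH1F fibroblast monolayer depositing Alexa488-labelled fibronectin into matrix; quantity: 10000 AH1F cells per well; probe or stimulus: fluorescent fibronectin at 24 nM final; signal: fluorescence, ex 485 nm, em 525 nm; evaluation: percent inhibition as loss of matrix-bound fibronectin fluorescence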
TROY NFkB inh: inhibitors of TROY-driven NF-kB signaling, primary screen, Q293 LMP1-TROYcd cells, NF-kB luciferase, uHTS; 0.98% of 360,000 active; inhibition, % at 10 µM; Q293 LMP1-TROYcd NF-kB luciferase reporter, 4 h;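 active means compounds whose plate-normalised and pattern-corrected inhibition of the luciferase reporter signal at the single screening dose is 50% or more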
TWEAK Fn14 block: inhibitors of TWEAK-Fn14 signaling, primary screen, luciferase reporter cells, uHTS | inhibition, % at 10 µM | AID 1159606, 2016 | 2% of 360,000 active | TWEAK-stimulated Fn14 reporter cells, luciferase luminescence, 8 h; in the data active means inhibition above about 50%
XiGFP reactiv: activators of inactive X chromosome reactivation, primary screen, imaging, XiGFP fibroblasts, GFP high-content imaging, set 2 | XiGFP mouse fibroblasts, % GFP-positive cells imaging, 3 d; cells co-treated with 5-aza-dC sensitizer; scaled so ellipticine positive control = 100% | activation, % at 7.58 µM | 0.055% of 360,000 active | AID 743238, 2013;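 active means mean normalized replicate activation at least 10% and every replicate at or above 10%; inconclusive means only one of the two criteria met; inactive means mean below 10% and not all replicates reach 10%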;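 further: 0% = median of on-plate neutral control wells and 100% = ellipticine 6 µM median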
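System: 68-5-11 XiGFP fibroblast line; Timing: 3 days compound exposure; Compound dosing: one concentration, pinned; Benchmarks: positive control ellipticine, 6 µM final; Buffer or medium: DMEM containing 5-aza-dC.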
EWS-Fli block: EWS/Fli-driven NR0B1 reporter inhibitors, primary screen, A673 cells, NR0B1 luciferase, luminescence, MLPCN library | 0.67% of 350,000 active | inhibition, % at 12.6 µM | viability-normalised;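 active means mean inhibition of at least 50% after viability correction, with every replicate also passing that limit; inconclusive means mean reaches 50% but only one of two replicates passes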;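 further: firefly luciferase signal divided by Alamar Blue viability fluorescence both relative to DMSO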
LGR2 inh: inhibitors of bursicon-induced LGR2 CRE-luciferase signal, primary screen, cell-based, HEK293, CRE-luciferase reporter, bursicon stimulation; 0.35% of 380,000 active; bursicon-stimulated, 4 h; Drosophila bursicon receptor LGR2 (rickets); inhibition, % at 9.99 µM; AID 720647, 2013;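 active means drop in luminescence signal, shown as inhibition above about 50% in the replicate tests, limit read from the data, passing the limit was not always enough; inconclusive means probably only some replicates passing the limit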;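 further: agonist challenge used bursicon conditioned medium at about half maximal strength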
* = called active by the depositor; ? = inconclusive; . = no result given.

SMILES	FN deposit inh	TROY NFkB inh	TWEAK Fn14 block	XiGFP reactiv	EWS-Fli block	LGR2 inh
CN1C2CCC1/C(=C\c1ccccc1F)C(=O)/C2=C/c1ccccc1F	4	20	83*	1	.	20
O=C(Cn1ncc(N2CCCC2)c(Cl)c1=O)c1ccc(Cl)cc1	-4	-58	-5	1	-6	-41
C=CC(=O)Nc1cccc(Nc2nc(N[C@H]3CC[C@H](N(C)C)CC3)nc3c2ncn3C(C)C)c1	.	77*	99*	.	.	.
CCOC(=O)c1c(C)oc2c1cc(O)c1ccccc12	.	27	74*	.	.	.
COC(=O)c1cn(CCNC(=O)Nc2ccccc2)nn1	.	.	.	.	-17	.
O=C(O)c1cccc(NC(=S)N/N=C/c2cccc(O)c2)c1	-12	-24	2	0	31	63*
CC(C)(C)Nc1ncnc2c1cnn2-c1ccccc1	-1	51*	40	0	-50	-4
OC[C@@H]1[C@@H](c2ccc(-c3cccnc3)cc2)[C@H]2CN(CC3CCOCC3)CCCCN12	.	.	.	.	-6	.
Cc1cccc(OCC(=O)Nc2ccc3c(c2)nc(CN2CCCCC2)n3C)c1	1	58*	81*	0	-13	0
COc1ccccc1CNC(=O)C[C@@H]1C=C[C@@H](NC(=O)CC2CC2)[C@@H](CO)O1	2	.	.	0	3	-18
Cc1ccc(-n2nc3cc(C)c(NC(=S)NC(=O)/C=C/c4ccco4)cc3n2)cc1	14	69*	39	0	.	-40
Cc1ccc(S(=O)(=O)c2ccc([N+](=O)[O-])cn2)cc1	9	59*	68*	2	61*	65*
Cc1cc(Br)ccc1N=C1NC(=O)CS1	1	13	5	0	9	-4
Cc1ccc2nc(-c3cc(-c4ccccc4)no3)cn2c1	-10	41	79*	0	69*	.
O=C1C2C3C=CC(C4CC34)C2C(=O)N1/N=C/c1ccc([N+](=O)[O-])o1 (stereo unspecified)	17	20	90*	0	21	26
O=C(O)C[C@@H]1C[C@@H]2c3cc(NC(=O)C4CCOCC4)ccc3O[C@@H]2[C@H](CO)O1	3	.	.	0	.	1
Cc1cccc(S(=O)(=O)N2C[C@H](O)COC[C@H]3O[C@H](CC(=O)N4CCN(C)CC4)CC[C@@H]32)c1	0	.	.	0	-5	2
CNc1c2cccc(C)c2nc2c(C(=O)NCCN(C)C)cccc12	2	-70	1	0	58*	16
O=C1C=C(Nc2ccc(Cl)cc2)CC(c2ccco2)C1 (stereo unspecified)	.	.	56*	.	.	.
O=C(Nc1ccc2c(c1)OCCO2)C(c1ccnc2ccccc12)N1CCN(c2ccc(F)cc2)CC1 (stereo unspecified)	4	14	-45	0	-1	-26
N=c1n(Cc2ccccc2)c2ccccc2n1CC(O)COc1ccc(Cl)cc1Cl (stereo unspecified)	.	60*	29	0	62*	101*
Cc1ccc(S(=O)(=O)NCCc2cc3ccc(C)c(C)c3[nH]c2=O)cc1	21	-6	3	0	-1	14
O=C(C[C@H]1C=C[C@H](NC(=O)c2cccnc2)[C@H](CO)O1)NCc1ccc(Cl)c(Cl)c1	7	.	.	0	1	-12
Cc1cc(C(=O)N/N=C/c2ccc(N(C)C)cc2)c2ccccc2n1	-4	54*	51*	5	37	14
C[C@H](CO)N1C[C@H](C)[C@@H](CN(C)C)Oc2ncc(-c3cccc(C(=O)N(C)C)c3)cc2C1=O	-5	.	.	-1	-8	7
SMILES	FN deposit inh	TROY NFkB inh	TWEAK Fn14 block	XiGFP reactiv	EWS-Fli block	LGR2 inh
COCC(=O)Nc1ccc2c(c1)C(=O)N(C)C[C@@H](OC)[C@H](C)CN(C)[C@H](C)CO2	4	.	.	0	-5	-23
CCN1[C@@H]2c3ccc(/C=C/c4ccccc4)c(=O)n3C[C@H]1[C@H](CO)[C@H]2C(=O)NCc1ccccn1	.	.	.	0	0	0
COc1ccc(OC)c(NC(=O)Nc2c(O)ccc3ccccc23)c1	-1	31	24	0	-16	.
Cc1cc(C)cc(Nc2ncc3c(n2)CCCC3=O)c1	.	16	71*	.	.	37
FC(F)(F)c1cnc(-c2cnc3c(-c4ccc(Cl)cc4)cnn3c2)c(Cl)c1	-5	-1	5	.	.	-16
CCN(CC)c1ccc2nc3ccc(N)cc3[n+](-c3ccccc3)c2c1	8	-2	11	0	28	59*
Fc1cccc(-c2ccc(C3[C@H]4CNC[C@@H]3N4CC3CCOCC3)cc2)c1 (stereo partly specified)	-5	.	.	0	.	-28
Cc1ccc(NC(=O)c2ccc(OC(F)(F)F)cc2)cc1S(=O)(=O)N(C)C	-2	13	52*	0	.	-4
Nc1c(C(=O)OCC2CCCO2)c2nc3ccccc3nc2n1C1CCCC1 (stereo unspecified)	.	60*	36	.	.	.
CCn1c(C)cc(/C=C2/SC(=S)NC2=O)c1C	.	11	-28	0	79*	2
N#C/C(=C\c1cccn1-c1ccccc1)C(=O)NC1CCCCC1	14	8	28	0	62*	.
COc1ccc(S(=O)(=O)N[C@H]2CC[C@H](CC(=O)N3CCc4ccccc4C3)O[C@@H]2CO)cc1	.	.	.	0	2	-7
NC(=O)Cn1c(=O)n(CCC(=O)NCCSCc2ccccc2)c(=O)c2ccccc21	3	71*	17	0	6	-5
O=C(/C=C/c1cccc([N+](=O)[O-])c1)NCCSCc1ccc(Cl)cc1	.	16	1	0	58*	9
COc1ccc(-c2nc(-c3cccs3)no2)cc1	-2	58*	86*	.	82*	81*
COCC(=O)N1CCCCN2[C@H](C1)[C@H](c1ccc(-c3cccc(C)c3)cc1)[C@@H]2CO	.	.	.	0	-1	6
COC(=O)c1ccc(/C=C/C(=O)OCC(=O)Nc2sccc2C(N)=O)cc1	.	45	68*	.	.	.
C[C@H]1CN([C@@H](C)CO)C(=O)c2cc(NC(=O)Nc3ccc(F)cc3)ccc2O[C@H]1CN(C)C(=O)Nc1ccc2c(c1)OCO2	.	.	.	-1	-4	-7
COc1cccc2sc(Nc3nc(-c4ccncc4)cs3)nc12	12	-9	46	1	63*	2
COCCCNCC(O)COc1cccc2[nH]c(C)cc12 (stereo unspecified)	.	7	-19	0	-3	-31
O=[N+]([O-])c1ccc(N/N=C/c2sc(N3CCOCC3)nc2-c2ccccc2)c(S(=O)(=O)Nc2ccccc2Cl)c1	-7	49	69*	0	.	?
O=C(N[C@@H]1CC[C@H](CCNC(=O)c2ccccc2F)O[C@H]1CO)c1cnccn1	-4	.	.	0	2	-17
C[C@H](CO)N1C[C@H](C)[C@@H](CN(C)C(=O)Nc2cccc(F)c2)OCc2ccccc2-c2c(n(C)c3ccccc23)C1=O	-1	.	.	0	12	-10
